Assay [1] concerns Streptococcus pyogenes. The experiment in a line: The compound was tested in vitro for antibiotic activity against Streptococcus pyogenes 930.
The subject of assay [2] is Escherichia coli. As to the kind of experiment: Compound was tested in vitro for antibiotic activity against the bacteria Escherichia coli juhl. The assay is classed as functional. Put shortly:
(§1)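 Overnight cultures were grown in brain-heart infusion broth at 36 °C. The compound was diluted twofold in brain-heart infusion agar over a range of 200 to 0.005 µg/mL (final). Each plate received about 10⁴ organisms and was incubated at 36 °C for 18 h. The MIC was taken as the lowest concentration giving no visible growth.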

Assay [3] concerns Klebsiella aerogenes. The experiment in a line: Compound was tested in vitro for antibiotic activity against bacteria Enterobacter aerogenes ATCC 13048. The assay is classed as functional. Put shortly:
as §1

The test system of assay [4] is Pseudomonas aeruginosa. As to the kind of experiment: Compound was tested in vitro for antibiotic activity against the bacteria Pseudomonas aeruginosa K799/WT. The assay is classed as functional. The gist of the method: as §1
In assay [5] the test system is Enterococcus faecium. The experiment in a line: The compound was tested in vitro for antibiotic activity against […] ATCC 8043. It counts as functional. Put shortly:
as §1

In assay [6] the test system is Klebsiella pneumoniae. As to the kind of experiment: Compound was tested in vitro for antibiotic activity against the bacteria Klebsiella pneumoniae 8045. The assay is classed as functional. The gist of the method: as §1
The test system of assay [7] is Staphylococcus epidermidis. As to the kind of experiment: The compound was tested in vitro for antibiotic activity against Staphylococcus epidermidis 3519. It counts as functional. The gist of the method: as §1
The test system of assay [8] is Acinetobacter. As to the kind of experiment: Compound was tested in vitro for antibiotic activity against the bacteria Acinetobacter sp. CMX669. It counts as functional. Put shortly:
as §1

Assay [9] relates to Staphylococcus aureus. As to the kind of experiment: The compound was tested in vitro for antibiotic activity against Staphylococcus aureus 686B. It counts as functional. Put shortly:
as §1

The subject of assay [10] is Staphylococcus aureus. The experiment in a line: The compound was tested in vitro for antibiotic activity against Staphylococcus aureus ATCC 6538P. The assay is classed as functional. Put shortly: as §1
For assay [11], the system named is Pseudomonas aeruginosa. The experiment in a line: Compound was tested in vitro for antibiotic activity against the bacteria Pseudomonas aeruginosa 5007. It counts as functional. The gist of the method: as §1

This passage reports MIC results from ChEMBL document CHEMBL1123550, “Synthesis and biological activity of benzothiazolo[3,2-a]quinolone antibacterial agents” (1986).

≈ marks a conversion by molar mass, not a printed value.

In assay [1], `CN1CCN(c2cc3c(cc2F)c(=O)c(C(=O)O)cn3-c2ccccc2)CC1` came in with an MIC of 3.1 µg/mL (≈ 8.13 µM).

With `CCC(=O)N1CCN(c2cc3c(cc2F)c(=O)c(C(=O)O)c2sc4ccccc4n23)CC1`, the minimal inhibitory concentration (MIC) in [2] was 6.2 µg/mL (≈ 13.7 µM); in assay [3] it was 12.5 µg/mL (≈ 27.6 µM); in assay [4] it was above 100 µg/mL; in assay [5], 6.2 µg/mL (≈ 13.7 µM); in assay [6] it was 1.56 µg/mL (≈ 3.44 µM); in assay [7] it was 0.39 µg/mL (≈ 0.86 µM). Besides, the minimal inhibitory concentration (MIC) in assay [8] was 0.1 µg/mL (≈ 0.221 µM); in assay [1], 3.1 µg/mL (≈ 6.84 µM); in assay [9], 0.39 µg/mL (≈ 0.86 µM); in [10] it was 0.39 µg/mL (≈ 0.86 µM); in assay [11], above 100 µg/mL.

`Cc1ccccc1-n1cc(C(=O)O)c(=O)c2cc(F)c(N3CCN(C)CC3)cc21`: in assay [1], the MIC was 50 µg/mL (≈ 126 µM).

With `O=C(O)c1cn(-c2ccccc2)c2cc(N3CCNCC3)c(F)cc2c1=O`, the MIC stood at 0.78 µg/mL (≈ 2.12 µM) in assay [7] and 1.56 µg/mL (≈ 4.25 µM) in assay [1].

In the case of `O=C(O)c1c(=O)c2cc(F)c(N3CCNCC3)cc2n2c1sc1ccccc12`, the MIC in [2] stood at 0.2 µg/mL (≈ 0.503 µM); in assay [3], 0.78 µg/mL (≈ 1.96 µM); in assay [4], 1.56 µg/mL (≈ 3.93 µM); in assay [5], 0.78 µg/mL (≈ 1.96 µM); in assay [6], 0.2 µg/mL (≈ 0.503 µM); in [7], 0.39 µg/mL (≈ 0.981 µM). Besides, the minimal inhibitory concentration (MIC) in assay [8] stood at 0.39 µg/mL (≈ 0.981 µM); in [1], 0.78 µg/mL (≈ 1.96 µM); in assay [9] it was 0.39 µg/mL (≈ 0.981 µM); in assay [10], 0.39 µg/mL (≈ 0.981 µM); in assay [11], 1.56 µg/mL (≈ 3.93 µM).

Turning to `CC(=O)N1CCN(c2cc3c(cc2F)c(=O)c(C(=O)O)c2sc4ccccc4n23)CC1`, the minimum inhibitory concentration (MIC) was 6.2 µg/mL (≈ 14.1 µM) in assay [2]; above 100 µg/mL in assay [3]; above 100 µg/mL in assay [4]; 6.2 µg/mL (≈ 14.1 µM) in assay [5]; 1.56 µg/mL (≈ 3.55 µM) in assay [6]; 0.39 µg/mL (≈ 0.887 µM) in [7]. Further, the minimal inhibitory concentration (MIC) in [8] was 6.2 µg/mL (≈ 14.1 µM); in [1], 3.1 µg/mL (≈ 7.05 µM); in assay [9], 0.2 µg/mL (≈ 0.455 µM); in assay [10], 0.2 µg/mL (≈ 0.455 µM); in [11] it was above 100 µg/mL.

In the case of `CN1CCN(c2cc3c(cc2F)c(=O)c(C(=O)O)c2sc4ccccc4n23)CC1`, the MIC in assay [2] was found to be 0.78 µg/mL (≈ 1.9 µM); in assay [3], 1.56 µg/mL (≈ 3.79 µM); in assay [4] it was 6.2 µg/mL (≈ 15.1 µM); in assay [5] it was 1.56 µg/mL (≈ 3.79 µM); in assay [6] it was 0.39 µg/mL (≈ 0.948 µM); in assay [7], 0.78 µg/mL (≈ 1.9 µM). Further, the minimal inhibitory concentration (MIC) in assay [8] was 0.39 µg/mL (≈ 0.948 µM); in assay [1], 1.56 µg/mL (≈ 3.79 µM); in assay [9], 0.39 µg/mL (≈ 0.948 µM); in assay [10] it was 0.39 µg/mL (≈ 0.948 µM); in [11], 6.2 µg/mL (≈ 15.1 µM).

Take `Cc1cccc(C)c1-n1cc(C(=O)O)c(=O)c2cc(F)c(N3CCN(C)CC3)cc21`: in assay [1], the minimal inhibitory concentration (MIC) is above 100 µg/mL.

As to `CCn1cc(C(=O)O)c(=O)c2cc(F)c(N3CCNCC3)cc21` [NORFLOXACIN], the minimal inhibitory concentration (MIC) in assay [1] was determined as 3.1 µg/mL (≈ 9.71 µM).
